Active and inactive are the calls of the source. No cut-off for these calls is given here.
Key:
[1] = molecular target: Metabotropic glutamate receptor 2 (Rattus norvegicus) (UniProt P31421); experiment: Ratio between EC50 of compound and glutamate measured against Metabotropic glutamate receptor 2; type: functional
Summary of the method: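 mGluR2 (rat, transient in HEK 293 cells with co-expressed Gqi9 chimera) inositol phosphate formation; EC50 from Hill fits of at least eight concentrations over 3 orders of magnitude, reported as ratio to the glutamate EC50 determined under the same conditions.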

[2] = molecular target: Metabotropic glutamate receptor 1 (Rattus norvegicus) (UniProt P23385); experiment: Ratio between EC50 of compound and glutamate measured against metabotropic glutamate receptor 1; type: functional
Summary of the method: (§1)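 mGluR1a (rat, transient in LLC-PK1 or HEK 293 cells) inositol phosphate formation; EC50 from Hill fits of at least eight-point curves over 3 log units, expressed as ratio of compound EC50 to glutamate EC50 measured in the same assay.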

[3] = molecular target: T1, Metabotropic glutamate receptor 1 (Rattus norvegicus, UniProt P23385); experiment: Inhibitory activity against Metabotropic glutamate receptor 1 in the rat LLC-PK1/HEK 293 cells; type: cell-based, HEK293
Summary of the method: (§2)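 Rat mGluR1a transiently expressed in LLC-PK1 or HEK 293 cells; receptor activity read as agonist-induced inositol phosphate formation. At least eight agonist concentrations spanning 3 orders of magnitude gave full dose-response curves, fitted to a Hill equation for maximal effect, EC50 (or IC50) and Hill coefficient.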

[4] = molecular target: T1, Metabotropic glutamate receptor 1; experiment: Inhibitory activity against Metabotropic glutamate receptor 1 in the rat LLC-PK1/HEK 293 cells.; type: cell-based, HEK293; summary of the method: as §2
[5] = molecular target: Metabotropic glutamate receptor 2 (Rattus norvegicus, UniProt P31421); experiment: Inhibitory activity against Metabotropic glutamate receptor 2 in the rat HEK 293 cells.; type: cell-based, HEK293
Summary of the method: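 Rat mGluR2 transiently expressed in HEK 293 cells, cotransfected with chimeric G-protein Gqi9 so the receptor couples to PLC; activity read as agonist-induced inositol phosphate formation. At least eight concentrations over 3 orders of magnitude gave full dose-response curves, Hill-equation fit giving maximal effect, EC50 (or IC50) and Hill coefficient.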

[6] = molecular target: Metabotropic glutamate receptor 1 (Rattus norvegicus) (UniProt P23385); experiment: Ratio between the measured EC50 and the glutamate EC50 measured against Metabotropic glutamate receptor 1; No effect; type: functional; summary of the method: as §1
[7] = molecular target: T1, Metabotropic glutamate receptor 1; experiment: Inhibitory activity against Metabotropic glutamate receptor 1 in the rat LLC-PK1/HEK 293 cells.; No effect; type: cell-based; conditions: hek293; summary of the method: as §2
[8] = molecular target: Metabotropic glutamate receptor 2 (Homo sapiens, UniProt Q14416); experiment: Inhibitory activity against human Metabotropic glutamate receptor 2
Sequence of Metabotropic glutamate receptor 2 (Homo sapiens, UniProt Q14416) (Q14416 whole entry): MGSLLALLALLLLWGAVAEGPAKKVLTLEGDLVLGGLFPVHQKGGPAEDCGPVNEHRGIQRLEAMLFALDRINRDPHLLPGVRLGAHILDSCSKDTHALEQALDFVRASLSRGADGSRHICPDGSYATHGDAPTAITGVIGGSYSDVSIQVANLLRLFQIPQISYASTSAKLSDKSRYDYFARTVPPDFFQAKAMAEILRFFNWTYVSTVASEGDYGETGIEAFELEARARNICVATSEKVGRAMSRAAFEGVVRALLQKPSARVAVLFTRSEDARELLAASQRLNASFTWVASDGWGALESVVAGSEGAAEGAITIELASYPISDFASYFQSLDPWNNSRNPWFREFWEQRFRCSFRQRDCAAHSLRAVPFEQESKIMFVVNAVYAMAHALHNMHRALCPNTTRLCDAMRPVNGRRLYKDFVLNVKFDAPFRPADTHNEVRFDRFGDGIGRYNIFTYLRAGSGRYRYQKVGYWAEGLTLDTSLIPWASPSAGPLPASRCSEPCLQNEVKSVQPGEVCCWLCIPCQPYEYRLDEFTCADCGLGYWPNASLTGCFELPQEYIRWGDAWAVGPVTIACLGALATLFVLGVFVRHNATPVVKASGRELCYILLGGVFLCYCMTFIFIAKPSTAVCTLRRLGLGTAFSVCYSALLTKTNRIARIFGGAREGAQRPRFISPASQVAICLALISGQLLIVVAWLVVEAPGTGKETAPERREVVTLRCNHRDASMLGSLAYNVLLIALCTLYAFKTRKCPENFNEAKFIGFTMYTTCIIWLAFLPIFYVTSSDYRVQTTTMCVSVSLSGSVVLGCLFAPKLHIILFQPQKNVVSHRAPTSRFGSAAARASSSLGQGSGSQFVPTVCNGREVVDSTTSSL

T1 sequence (P23385 whole entry): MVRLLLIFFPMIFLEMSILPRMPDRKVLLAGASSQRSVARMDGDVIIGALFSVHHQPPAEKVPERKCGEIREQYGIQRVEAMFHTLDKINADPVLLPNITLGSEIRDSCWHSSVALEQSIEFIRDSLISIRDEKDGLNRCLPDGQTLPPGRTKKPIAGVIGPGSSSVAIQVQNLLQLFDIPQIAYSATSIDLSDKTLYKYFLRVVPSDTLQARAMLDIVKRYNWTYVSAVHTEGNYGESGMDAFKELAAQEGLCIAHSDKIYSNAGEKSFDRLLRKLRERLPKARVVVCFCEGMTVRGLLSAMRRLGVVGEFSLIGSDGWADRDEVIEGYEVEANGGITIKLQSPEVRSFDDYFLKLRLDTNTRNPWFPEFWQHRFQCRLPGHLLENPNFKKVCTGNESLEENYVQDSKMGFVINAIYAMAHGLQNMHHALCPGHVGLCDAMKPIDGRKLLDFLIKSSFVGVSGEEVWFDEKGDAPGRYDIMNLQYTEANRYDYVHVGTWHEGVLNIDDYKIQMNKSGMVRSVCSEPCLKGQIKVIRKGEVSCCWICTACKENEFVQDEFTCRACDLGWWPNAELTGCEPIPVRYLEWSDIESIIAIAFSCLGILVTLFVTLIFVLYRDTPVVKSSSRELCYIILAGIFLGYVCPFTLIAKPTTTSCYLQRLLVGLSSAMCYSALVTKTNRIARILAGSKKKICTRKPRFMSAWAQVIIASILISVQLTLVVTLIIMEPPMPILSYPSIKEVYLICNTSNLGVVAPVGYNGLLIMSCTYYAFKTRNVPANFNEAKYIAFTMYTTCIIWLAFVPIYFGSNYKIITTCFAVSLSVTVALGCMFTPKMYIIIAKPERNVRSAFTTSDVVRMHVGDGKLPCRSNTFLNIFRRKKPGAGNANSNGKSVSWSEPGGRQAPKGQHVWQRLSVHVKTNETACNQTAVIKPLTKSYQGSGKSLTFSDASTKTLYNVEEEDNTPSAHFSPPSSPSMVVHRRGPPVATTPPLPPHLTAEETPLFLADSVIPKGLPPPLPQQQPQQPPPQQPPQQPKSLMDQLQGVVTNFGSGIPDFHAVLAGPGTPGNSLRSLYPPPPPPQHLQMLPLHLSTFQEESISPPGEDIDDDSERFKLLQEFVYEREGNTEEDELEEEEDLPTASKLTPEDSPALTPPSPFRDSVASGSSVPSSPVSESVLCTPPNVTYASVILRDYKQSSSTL
Sequence of Metabotropic glutamate receptor 2 (Rattus norvegicus, UniProt P31421) (P31421 whole entry): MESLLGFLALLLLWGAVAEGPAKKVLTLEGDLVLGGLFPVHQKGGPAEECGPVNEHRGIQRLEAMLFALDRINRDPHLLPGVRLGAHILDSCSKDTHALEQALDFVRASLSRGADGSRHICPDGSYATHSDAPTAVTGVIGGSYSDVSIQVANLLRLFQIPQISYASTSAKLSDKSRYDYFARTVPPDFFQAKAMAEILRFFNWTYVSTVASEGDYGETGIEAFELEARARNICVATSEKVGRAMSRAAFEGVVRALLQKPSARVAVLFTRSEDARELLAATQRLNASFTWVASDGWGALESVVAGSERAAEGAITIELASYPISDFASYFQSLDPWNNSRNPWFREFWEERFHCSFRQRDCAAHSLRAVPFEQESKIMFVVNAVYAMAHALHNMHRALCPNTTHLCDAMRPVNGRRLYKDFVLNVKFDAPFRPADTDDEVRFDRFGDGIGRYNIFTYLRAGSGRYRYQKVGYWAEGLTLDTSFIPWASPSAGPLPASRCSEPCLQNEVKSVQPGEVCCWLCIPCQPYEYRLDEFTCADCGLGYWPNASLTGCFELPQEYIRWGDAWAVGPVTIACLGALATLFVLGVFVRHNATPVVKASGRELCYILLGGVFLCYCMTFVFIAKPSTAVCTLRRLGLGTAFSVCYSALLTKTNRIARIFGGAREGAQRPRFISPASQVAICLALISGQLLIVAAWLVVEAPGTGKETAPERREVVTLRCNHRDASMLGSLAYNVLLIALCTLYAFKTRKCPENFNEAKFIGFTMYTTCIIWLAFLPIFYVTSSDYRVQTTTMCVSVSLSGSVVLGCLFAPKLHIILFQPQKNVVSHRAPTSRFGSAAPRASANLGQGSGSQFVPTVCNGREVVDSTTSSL
Sequence of Metabotropic glutamate receptor 2 (Rattus norvegicus) (P31421 19-872 limits assumed): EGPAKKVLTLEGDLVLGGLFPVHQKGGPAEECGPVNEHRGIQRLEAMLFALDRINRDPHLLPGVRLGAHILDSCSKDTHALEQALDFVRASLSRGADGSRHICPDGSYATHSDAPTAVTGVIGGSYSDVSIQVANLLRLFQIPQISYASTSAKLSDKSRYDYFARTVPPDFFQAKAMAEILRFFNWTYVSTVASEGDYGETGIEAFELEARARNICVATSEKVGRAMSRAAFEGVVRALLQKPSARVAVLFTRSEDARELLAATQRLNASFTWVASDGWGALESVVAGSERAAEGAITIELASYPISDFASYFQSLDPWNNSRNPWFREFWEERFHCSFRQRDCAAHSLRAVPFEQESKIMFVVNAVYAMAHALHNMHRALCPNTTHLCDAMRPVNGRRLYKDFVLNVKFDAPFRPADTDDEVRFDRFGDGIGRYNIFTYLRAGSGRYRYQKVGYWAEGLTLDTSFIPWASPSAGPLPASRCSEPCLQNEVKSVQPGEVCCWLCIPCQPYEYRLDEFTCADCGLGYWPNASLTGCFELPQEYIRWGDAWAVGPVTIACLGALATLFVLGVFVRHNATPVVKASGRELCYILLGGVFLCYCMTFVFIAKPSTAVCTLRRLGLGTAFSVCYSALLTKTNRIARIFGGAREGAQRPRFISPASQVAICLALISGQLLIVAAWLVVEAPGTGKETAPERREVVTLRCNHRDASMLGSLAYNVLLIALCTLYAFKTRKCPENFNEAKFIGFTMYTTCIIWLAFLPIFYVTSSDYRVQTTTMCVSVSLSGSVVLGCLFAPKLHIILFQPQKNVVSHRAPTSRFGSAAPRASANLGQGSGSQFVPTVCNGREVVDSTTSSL
Sequence of Metabotropic glutamate receptor 1 (Rattus norvegicus) (P23385 19-1199 limits assumed): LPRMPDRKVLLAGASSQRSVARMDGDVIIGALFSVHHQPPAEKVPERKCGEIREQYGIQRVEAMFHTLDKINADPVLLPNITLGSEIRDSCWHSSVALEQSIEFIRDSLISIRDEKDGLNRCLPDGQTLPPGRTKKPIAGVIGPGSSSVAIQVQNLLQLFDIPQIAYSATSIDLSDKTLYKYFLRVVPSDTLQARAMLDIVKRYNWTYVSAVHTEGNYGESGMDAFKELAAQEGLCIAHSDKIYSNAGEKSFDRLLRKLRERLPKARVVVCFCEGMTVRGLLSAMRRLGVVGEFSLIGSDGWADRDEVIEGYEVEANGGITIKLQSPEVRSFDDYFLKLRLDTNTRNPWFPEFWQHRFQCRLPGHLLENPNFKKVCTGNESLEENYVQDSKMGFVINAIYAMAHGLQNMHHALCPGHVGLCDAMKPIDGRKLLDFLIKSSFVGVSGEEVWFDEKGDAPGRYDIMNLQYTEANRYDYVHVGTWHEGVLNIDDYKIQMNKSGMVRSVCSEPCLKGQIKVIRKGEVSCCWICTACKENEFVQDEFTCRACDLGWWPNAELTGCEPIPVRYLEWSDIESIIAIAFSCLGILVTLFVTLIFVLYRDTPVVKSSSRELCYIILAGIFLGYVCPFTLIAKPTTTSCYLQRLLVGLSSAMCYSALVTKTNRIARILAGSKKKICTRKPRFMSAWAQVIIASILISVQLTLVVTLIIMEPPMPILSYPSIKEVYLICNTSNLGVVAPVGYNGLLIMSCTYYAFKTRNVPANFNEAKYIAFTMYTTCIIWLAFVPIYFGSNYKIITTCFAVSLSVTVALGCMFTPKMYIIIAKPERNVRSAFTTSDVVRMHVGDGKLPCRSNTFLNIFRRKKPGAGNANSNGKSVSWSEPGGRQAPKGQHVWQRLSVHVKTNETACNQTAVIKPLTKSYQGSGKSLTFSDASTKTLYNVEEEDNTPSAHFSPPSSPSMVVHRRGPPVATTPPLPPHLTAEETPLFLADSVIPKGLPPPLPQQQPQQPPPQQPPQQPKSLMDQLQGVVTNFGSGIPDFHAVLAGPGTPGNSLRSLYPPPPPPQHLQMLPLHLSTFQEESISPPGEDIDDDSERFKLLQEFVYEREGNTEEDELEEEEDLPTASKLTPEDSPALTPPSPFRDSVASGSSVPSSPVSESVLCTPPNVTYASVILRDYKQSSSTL

Row | Compound | EC50 ratio [1] | EC50 ratio [2] | other results
1 | NC1(C(=O)O)CC2CCC1C2C(=O)O (stereo in doubt; 10) | > 80 | > 80 | –
2 | C=C(CC(N)C(=O)O)C(=O)O (racemic) | 0.4 | 1.1 | –
3 | CC(N)(CCC(=O)O)C(=O)O (racemic) | > 80 | – | –
4 | NC1(C(=O)O)CC2CC1C2C(=O)O (stereo in doubt; 13) | 186 | 25 | –
5 | N[C@@H](CCC(=O)O)C(=O)O | 1 | 1 | –
6 | C[C@@H](CC(=O)O)[C@H](N)C(=O)O | 80 | 13 | –
7 | NC1(C(=O)O)CC2CC1C2C(=O)O (stereo in doubt; 14) | 131 | 47 | –
8 | N[C@H](C(=O)O)c1ccc(C(=O)O)c(O)c1 | 4 | – | IC50 [3]: 40 µM
9 | O=C(O)[C@H]1C[C@H](C(=O)O)N1 | > 80 | 15 | –
10 | C[C@](N)(CCC(=O)O)C(=O)O | – | > 80 | –
11 | NC1(C(=O)O)CC2CC1C2C(=O)O (stereo in doubt; 12) | 1.1 | 0.32 | –
12 | C=C(C[C@H](N)C(=O)O)C(=O)O | – | 0.7 | –
13 | C[C@H](C[C@@H](N)C(=O)O)C(=O)O | 1.1 | 4.9 | –
14 | N[C@H](C(=O)O)c1cc(O)cc(O)c1 | – | 0.53 | –
15 | N[C@H](C(=O)O)[C@H]1C[C@@H]1C(=O)O | 0.04 | 5 | –
16 | C=C(C[C@@H](N)C(=O)O)C(=O)O | – | 14 | –
17 | N[C@H](C(=O)O)c1cccc(O)c1 | > 80 | 7.8 | –
18 | N[C@H](C(=O)O)C1[C@@H](C(=O)O)[C@@H]1C(=O)O (stereo partly specified) | 0.03 | – | IC50 [4]: 389 µM
19 | C[C@@H](C[C@H](N)C(=O)O)C(=O)O | 0.3 | 0.5 | –
20 | N[C@H](C(=O)O)C12CC(C(=O)O)(C1)C2 | > 60 | – | IC50 [4]: 25 µM; IC50 [5]: > 300 µM

Row | Compound | EC50 ratio [1] | EC50 ratio [2] | other results
21 | N[C@@]1(C(=O)O)CC[C@@H](C(=O)O)C1 | 1.6 | 0.75 | –
22 | N[C@]1(C(=O)O)C[C@H](C(=O)O)[C@H](C(=O)O)C1 | – | – | EC50 ratio [6]: inactive; IC50 [4]: 115 µM; IC50 [5]: 88 µM
23 | N[C@@]1(C(=O)O)CC[C@H]2[C@H](C(=O)O)[C@H]21 | 0.004 | – | IC50 [4]: 458 µM
24 | C[C@H](CC(=O)O)[C@H](N)C(=O)O | 12 | 23 | –
25 | NC1(C(=O)O)CC2CCC1C2C(=O)O (stereo in doubt; 8) [listing 1 of 2 here] | – | – | IC50 [4]: 300 µM
26 | N[C@@H](CC(C(=O)O)C(=O)O)C(=O)O | – | – | EC50 ratio [6]: inactive; IC50 [7]: Not Active; IC50 [5]: 102 µM
27 | N[C@@H](C[C@H](CCCC(c1ccccc1)c1ccccc1)C(=O)O)C(=O)O | – | – | IC50 [8]: 0.4 µM; IC50 [7]: Not Active
28 | N[C@@H](Cn1oc(=O)[nH]c1=O)C(=O)O | > 90 | 0.02 | –
29 | C[C@H](C[C@H](N)C(=O)O)C(=O)O | 23 | 4.6 | –
30 | C[C@@](N)(C(=O)O)[C@H]1C[C@@H]1C(=O)O | – | – | EC50 ratio [6]: inactive; IC50 [5]: 77 µM
31 | N[C@H](C(=O)O)c1cc(O)no1 | 25 | 0.91 | –
32 | N[C@H](C(=O)O)[C@@H]1C[C@H]1C(=O)O | – | 20 | –
33 | CC(CC(N)C(=O)O)C(=O)O (racemic) | 0.53 | 0.65 | –
34 | N[C@@H](C[C@H](CC(c1ccccc1)c1ccccc1)C(=O)O)C(=O)O | – | – | IC50 [8]: 3 µM; IC50 [7]: Not Active
35 | NC1(C(=O)O)CC2CCC1C2C(=O)O (stereo in doubt; 8) [listing 2 of 2 here] | > 80 | – | –
36 | C[C@@](N)(CCC(=O)O)C(=O)O | – | > 80 | –
37 | NC1(C(=O)O)C2CCC1C(C(=O)O)C2 (stereo unspecified) | > 80 | > 80 | IC50 [4]: > 1000 µM; IC50 [5]: > 1000 µM
38 | N[C@@]1(C(=O)O)CC[C@H](C(=O)O)C1 | 1.2 | > 25 | –
39 | N[C@@]1(C(=O)O)CN[C@@H](C(=O)O)C1 | 0.4 | > 80 | –
40 | N[C@]1(C(=O)O)CC[C@H](C(=O)O)C1 | 10 | 10 | –

— ChEMBL document CHEMBL1132716, “Agonist selectivity of mGluR1 and mGluR2 metabotropic receptors: a different environment but similar recognition of an extended glutamate conformation” (J Med Chem, 1999)
